Compound activity: PubChem BioAssay, several laboratories
Sampled rows, rich in hits. Any-hit rate of the full collection: about 1.3%.
S1P4 antag = S1P4 receptor antagonists, primary screen, cell-based; S1P4-expressing cells, antagonist mode, reporter read-out; inhibition, % at 4.98 µM; hit rate 0.26% among 220,000; AID 1510, 2009; in the data active = inhibition above about 29%;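 also: 0% = wells stimulated with agonist and 100% = vehicle wells without agonist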
Target sequence (O95977 whole entry, looked up): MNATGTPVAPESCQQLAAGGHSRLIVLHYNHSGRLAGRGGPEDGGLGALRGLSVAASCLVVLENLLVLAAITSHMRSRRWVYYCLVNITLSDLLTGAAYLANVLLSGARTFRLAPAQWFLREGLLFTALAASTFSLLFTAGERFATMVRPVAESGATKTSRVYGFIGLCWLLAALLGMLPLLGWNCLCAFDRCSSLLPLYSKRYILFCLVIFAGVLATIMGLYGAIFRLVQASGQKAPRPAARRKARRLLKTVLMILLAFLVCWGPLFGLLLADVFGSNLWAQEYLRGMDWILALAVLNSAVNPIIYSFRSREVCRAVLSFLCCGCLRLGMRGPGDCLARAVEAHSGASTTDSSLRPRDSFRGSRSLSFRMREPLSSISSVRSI
S1P3 antag = S1P3 receptor antagonists, primary screen, cell-based | Sphingosine 1-phosphate receptor 3 (Homo sapiens), Q99500 | CHO S1P3 NFAT-BLA reporter, FRET fluorescence, antagonist mode | inhibition, % at 4.98 µM | hit rate 0.27% among 170,000 | AID 485, 2006;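 active = inhibition above the plate cutoff, the mean inhibition of test wells on that plate plus 3 SD, cut at about 28% in these data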;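 also: cells challenged with S1P at its EC80 of 0.8 µM; blue over green emission ratio from cleaved BLA substrate after 4 h stimulation; 0% = S1P-stimulated wells and 100% = unstimulated DMSO-only wells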
S1P4 agonist = S1P4 receptor agonists, primary screen, cell-based | S1P4-expressing cell line, agonist reporter assay | activation, % at 4.98 µM | hit rate 0.35% among 220,000; in the data active = activation above about 11%;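 also: 0% = DMSO vehicle and 100% = reference agonist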
Biofilm kill mix = clotrimazole potentiators killing C. albicans biofilm, primary screen, 4-compound mixtures; C. albicans biofilm persisters + clotrimazole, fluorescence viability; primary screen in compound mixtures of four per well; inhibition, % at 7.6 µM; hit rate 0.02% among 120,000; AID 1242, 2008;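 active = inhibition above 30.3% in the primary screen of four-compound pools, then above 30% when the compound was retested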;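 also: compounds exposed to preformed 24 h biofilms for 48 h; 0% = untreated biofilm control and 100% = clotrimazole plus chlorhexidine kill blank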
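Test system: C. albicans biofilms. Buffer or medium: RPMI/MOPS medium, pH 7.0. Timing: 48 h compound exposure at 37 °C. Technique: Alamar Blue fluorescence. Evaluation: percent inhibition of biofilm viability.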
Tb hexokinase = Trypanosoma brucei hexokinase 1 inhibitors, primary screen, biochemical, G6PDH-coupled NADH absorbance, MLSCN library; hexokinase 1 [Trypanosoma brucei]; recombinant TbHK1, G6PDH-coupled NADH A340; inhibition, % at 10 µM; hit rate 0.11% among 220,000;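 active = inhibition of 50% or more in the single-dose primary screen; inactive = inhibition below 50%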
Dynein transport = inhibitors of GR-EGFP nuclear translocation, primary screen, dynein cargo transport inhibitor project, imaging, high-content, 3617.4 mouse cells | test concentration mostly 20 µM; stimulated with dexamethasone, 1 µM; stronger effect = lower value | hit rate 0.47% among 220,000 | z-score, hits read low | AID 1381, 2008;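 active = plate z-score of nuclear minus cytoplasmic receptor signal below a set negative limit, without overly bright fluorescence or cell loss, cut at about -3.5 in these data, passing the limit was not always enough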;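 also: z-score of nuclear minus cytoplasmic ring GR-EGFP intensity difference per well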
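Buffer or medium: tet-free medium with charcoal-stripped serum / Also added: dexamethasone agonist, 1.0 µM final, for 30 min / Timing: induction 48 h, compound 1 h, agonist 30 min / Measured by: high-content fluorescence imaging after fixation / Read-out: nuclear-to-cytoplasmic GR-EGFP distribution per well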
G6PDH counter = Leuconostoc G6PDH inhibition, confirmation, counter-screen for TbHK1 inhibitor project, biochemical, DPI cherry-picked compounds, single concentration | shares compounds with Tb hexokinase | purified G6PDH, NADH absorbance, 1 h | inhibition, % at 10 µM | hit rate 7% among 210;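 active = at least 50% inhibition in the glucose-6-phosphate dehydrogenase coupled counterscreen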
TbHK1 rescreen = TbHK1 inhibitor retest, confirmation, biochemical, DPI cherry-picked primary actives; shares compounds with Tb hexokinase; recombinant TbHK1, G6PDH-coupled NADH A340 absorbance; inhibition, % at 10 µM; hit rate 10% among 210;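 active = inhibition of at least 50% in both of the two screening runs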;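 also: 0% and 100% set by the maximum and minimum signal control wells on each plate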
S1P4 ag conf = S1P4 receptor agonists, retest, confirmation, cell-based, high throughput; activation, % at 4.98 µM; S1P4 agonist cell-based reporter assay; AID 1523, 2009; hit rate 7% among 740; shares compounds with S1P4 agonist; in the data active = activation above about 12%;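 also: 0% = vehicle and 100% = full reference agonist response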
S1P1 ag = S1P1 receptor agonists, human, counter-screen for S1P4 agonist project, cell-based; activation, % at 4.98 µM; S1P1 agonist cell-based assay, activation; shares compounds with S1P4 agonist; hit rate 4% among 740; in the data active = activation above about 21%;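 also: 0% = vehicle wells and 100% = reference agonist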
Numbers without * were called inactive; / = no result shown.

SMILES | S1P4 antag | S1P3 antag | S1P4 agonist | Biofilm kill mix | Tb hexokinase | Dynein transport | G6PDH counter | TbHK1 rescreen | others
O=C(CSc1nnc(COc2ccccc2)o1)NCCc1ccccc1 | -14 | -20 | 1 | / | 73* | -0.26 | -9 | -22
CCOc1ccc(NC(=O)c2ccccn2)cc1 | -16 | -7 | 1 | -2 | 0 | 0.92 | / | /
COc1ccc(C2NC(=S)N(c3ccccc3)C(C)=C2C(=O)Nc2ccccc2)cc1 (stereo not given) | -4 | / | 0 | / | -8 | -0.93 | / | /
CC(OC(=O)c1cc2sccc2n1C)C(=O)NCc1cccs1 (stereo not given) | -7 | -41 | 22* | / | 3 | -1 | / | / | S1P4 ag conf=-2;S1P1 ag=3
CC(C)c1csc(CN2CCN(Cc3ccc(F)c(F)c3)C(CCO)C2)n1 (stereo not given) | -9 | -2 | 42* | 15 | -5 | 1.1 | / | / | S1P4 ag conf=-2;S1P1 ag=-5
COCCNC(=O)CN(Cc1ccc2c(c1)OCO2)C(=O)CCC(=O)Nc1nccs1 | -23 | -3 | 3 | / | 53* | -0.65 | -13 | -1
O=c1nc2c(O)cccn2c2c1c(=O)[nH]c1ccccc12 | -9 | -1 | 1 | -2 | 56* | -0.088 | 45 | 70*
COc1cc(N2CCCC2)c(OC)cc1/C=C(/C#N)c1cccc(F)c1 | -6 | / | 0 | / | -6 | -0.56 | / | /
Cc1cc(C)n2nc(CCCO)nc2n1 | -12 | -14 | -2 | 15 | 1 | -1.1 | / | /
O=C(/C=C/c1ccco1)NCC1COc2ccccc2O1 (stereo not given) | -5 | -14 | 0 | -1 | -13 | 0.36 | / | /
Cc1ccc(NC(=O)CN(C)C(=O)COc2c(Cl)cc(Cl)c3ccc(C)nc23)cc1 | -23 | 7 | 2 | 11 | -6 | -0.061 | / | /
CC1(C(=O)CSc2n[nH]c(-c3ccccc3Cl)n2)CCC(=O)O1 (stereo not given) | -10 | / | 2 | / | 67* | -0.047 | -11 | -2
COCCCn1c(=N)c(C(=O)NC2CCCCC2)cc2c(=O)n3ccccc3nc21 | -25 | / | 13* | 9 | 2 | 2.2 | / | / | S1P4 ag conf=3;S1P1 ag=2
CC1(C)CC(CC(=O)Nc2nccs2)(c2ccccc2)CCO1 (stereo not given) | 2 | -27 | -1 | 5 | 0 | -0.92 | / | /
CCOc1ccc(-c2cc3nc(C4CCN(C(=O)OC(C)(C)C)CC4)c(C(=O)O)cn3n2)cc1 | 2 | -6 | 126* | / | -4 | -0.73 | / | / | S1P4 ag conf=-2;S1P1 ag=-8
Cc1ccc(Oc2nc3c(C)cccn3c(=O)c2/C=C(\C#N)C(N)=O)cc1 | -6 | 2 | 20* | 19 | -14 | -0.22 | / | / | S1P4 ag conf=-1;S1P1 ag=-8
COc1ccc(-c2cc(C(=O)N/N=C/c3ccc4c(c3)OCO4)c3ccccc3n2)c(OC)c1 | -5 | / | 0 | / | -29 | 0.6 | / | /
Cc1cc(=O)[nH]c(N/N=C/c2c(O)n(-c3ccccc3)c(=O)c3ccccc23)n1 | 0 | 10 | 29* | 14 | 56* | -0.034 | -57 | -23 | S1P4 ag conf=-1;S1P1 ag=-4
O=C(Nc1ccc2c(c1)OCCO2)C1CCCN(S(=O)(=O)c2cccs2)C1 (stereo not given) | -17 | 0 | 2 | / | 58* | 0.048 | -1 | -3
Cn1c(=O)c(=O)n(C)c2cc(S(=O)(=O)Nc3ccc4c(c3)OCCO4)ccc21 | -3 | -40 | 0 | / | -19 | -0.5 | / | /
COc1cc(-c2nnn(CC(=O)NC3CCS(=O)(=O)C3)n2)ccc1OCc1ccccc1 (stereo not given) | -8 | -12 | 0 | / | 66* | 0.39 | -38 | 1
Cc1nn(C)c(C)c1C(=O)NN | -3 | / | -1 | / | 54* | 0.71 | -2 | 2
O=C(CCCNc1ccccc1)N/N=C/c1cccs1 | -8 | 0 | -2 | 5 | -4 | -0.72 | / | /
COc1ccc(OC(C)C(=O)Nc2ccccc2C(F)(F)F)cc1 (stereo not given) | -12 | 5 | 86* | 14 | -1 | 0.14 | / | / | S1P4 ag conf=-3;S1P1 ag=1
CC(=O)c1sc(C(C)(C)C)cc1NC(=O)c1ccccc1C(=O)O | -2 | 3 | 0 | 4 | -28 | 1.5 | / | /
SMILES | S1P4 antag | S1P3 antag | S1P4 agonist | Biofilm kill mix | Tb hexokinase | Dynein transport | G6PDH counter | TbHK1 rescreen | others
CC(NS(=O)(=O)c1ccc(Cl)cc1)C(=O)NCCC1=CCCCC1 (stereo not given) | -6 | -8 | -1 | 12 | -11 | 0.14 | / | /
Cc1ccccc1NC(=S)NC(=O)c1cncc(Br)c1 | -11 | 9 | 16* | 9 | 1 | -1.2 | / | / | S1P4 ag conf=-1;S1P1 ag=7
Cc1ccc(C(=O)O)cc1NC(=S)NC(=O)c1ccc([N+](=O)[O-])c(C)c1 | 3 | -7 | -1 | 9 | -4 | -0.67 | / | /
Cc1cccc(C)c1-n1c(C)nn(CC2CC2)c1=O | -9 | -16 | 2 | 9 | 1 | -1.1 | / | /
COc1ccc2nc(N3C(=O)/C(=C/c4ccc(Cl)cc4)NC3=S)sc2c1 | -11 | 1 | 0 | 14 | 50* | -2.8 | -108 | -23
CS(=O)(=O)Nc1ccc(C(=O)N2CCN(c3ccccc3)CC2)cc1 | -5 | / | 56* | / | 5 | 0.53 | / | / | S1P4 ag conf=-2;S1P1 ag=-4
CCC(=O)O/N=C(\N)c1ccc(Oc2cc(C)c(Cl)c(C)c2)c([N+](=O)[O-])c1 | -10 | 5 | -1 | 10 | -12 | 0.29 | / | /
COc1ccc(OC)c(N/C(=N/C(=S)Nc2ccccc2)Nc2nc(C)cc(C)n2)c1 | 3 | -8 | -1 | 1 | -27 | 1.4 | / | /
O=C(c1ccccc1Cl)N(Cc1ccc(Br)cc1)N1C(=O)CCC1=O | -11 | -5 | 2 | 6 | 5 | 1.1 | / | /
COc1ccc(-c2nc(C3CCCCC3)no2)cc1OC | 4 | -46 | 0 | / | 64* | 0.71 | -12 | -5
Nc1nonc1NC(=O)CSc1ncccc1C(=O)O | 1 | -28 | 45* | / | -5 | -0.41 | / | / | S1P4 ag conf=-2;S1P1 ag=-1
COc1ccccc1N1CCN(C(=O)C2CCCO2)CC1 (stereo not given) | -8 | -6 | -1 | / | -6 | -1.4 | / | /
